# STAT3 blocker: inhibitors of IL-6 induced STAT3 signaling | U3A cells, IL-6 STAT3-luciferase reporter, luminescence; host cell line lacks STAT1 | inhibition, % at 5.5 µM | actives 0.89% (n = 190,000);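 active = inhibition above the mean inhibition across all screened compounds plus 3 SD, cut at about 44% in these data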
# STAT3 act: increases IL-6 driven STAT3 reporter signal. U3A cells, IL-6 STAT3-luciferase reporter, luminescence; 100% = signal with IL-6 EC80 alone. activation (% of control), % at 5.6 µM. actives 0.91% (n = 190,000). AID 871;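 active = activation above the screen-wide mean of compound activation plus 3 SD, cut at about 130% in these data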
#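 System – human U3A cells carrying STAT3-luciferase construct · Probe or stimulus – Interleukin-6, 33 ng/mL · Schedule – compound 1 h, then IL-6 6 h at 37 °C · Signal – luminescence from STAT3-driven luciferase reporter · Evaluation – percent of IL-6-only median luminescence · Benchmarks – IL-6-only high control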
# PPC-1+TRAIL kill: PPC-1 cancer cell killing with TRAIL present; PPC-1 cells + TRAIL, ATPLite viability luminescence; cell killing (% activity), % at 4 µM or 5 µM; actives 0.41% (n = 220,000);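 active = cell killing above 50% in the first pass at 4 µM, then a duplicate retest at 5 µM averaging 50% or more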
# C8 TRAIL sens: caspase-8 TRAIL sensitization; NB7+C8 cells + TRAIL, ATPlite viability luminescence; inhibition (viability loss, TRAIL sensitization), % at 10 µM; actives 1% (n = 360,000); AID 624354;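 active = compounds causing at least 50% loss of cell viability in the single-dose screen, relative to plate controls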
# STAT1 inh: STAT1 signaling inhibition | NIH 3T3 STAT1-luciferase reporter, IFN-gamma, luminescence | inhibition, % at 5.5 µM | actives 0.35% (n = 200,000);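 active = inhibition above a set limit, the mean inhibition across all tested compounds plus 3 SD, cut at about 34% in these data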
# PPC-1 tox: kills PPC-1 cells; shares compounds with PPC-1+TRAIL kill; AID 1447; cytotoxicity, % at 5 µM; actives 50% (n = 1,200); PPC-1 viability, ATPlite luminescence, overnight;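 active = reconfirmed compounds whose average cytotoxicity reaches 50% or more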
# A number is an active result; . = inactive; / = no result shown. This is a sample that favours compounds with a hit; in the whole collection about 1.8% have one here.
SMILES,STAT3 blocker,STAT3 act,PPC-1+TRAIL kill,C8 TRAIL sens,STAT1 inh,PPC-1 tox
Cc1ccccc1NC(=O)c1nc[nH]c1C(=O)NCc1ccccc1,.,.,.,.,.,.
Cc1ccc(N/C=C/C(=O)c2cccs2)cc1,98,.,86,88,83,85
Cc1ccc(-c2cc(C(=O)NCc3cccs3)no2)cc1,.,.,.,.,.,.
Cc1ccc(/C=C/c2nc3ccccc3s2)s1,70.2,.,85.0,66.5,43.8,82.9
CCc1ccc(-n2cc(-c3ccc(F)cc3)[n+]3c2SCCC3)cc1,.,.,.,.,.,/
N/C(=N\NC(=O)c1cccc(F)c1)c1cc2ccccc2oc1=O,/,/,.,.,/,/
COc1ccc(C(O)c2nc(-c3cncnc3)cs2)cc1 (stereo not given),/,/,/,.,/,/
CC(C)(C)NC(=O)C(c1ccccc1F)n1c(=O)c(-c2cc3ccccc3[nH]2)nc2ccccc21 (stereo not given),/,/,/,.,/,/
COCn1c(-c2ccc(OC)cc2)nc2ccccc21,.,.,.,.,.,.
COc1ccc(NC(=O)CN2C(=O)C(c3ccccc3)=NC23CCCCCC3)cc1,.,.,.,.,.,/
Nc1nc(Nc2cccc(F)c2)nc2ccccc12,.,.,.,.,.,.
CCn1c(Cl)c(C=O)s/c1=N\S(=O)(=O)c1ccccc1,/,/,.,.,/,.
COc1cc(/C=N/NC(=O)c2ccc3c(c2)OCCO3)cc(Br)c1O,/,/,/,.,/,/
C#CCNC(=O)c1cc2c(Br)ccc(Br)c2nc1N,/,/,/,.,/,/
Cc1occc1C(=O)O/N=C(\N)c1ccccc1,/,/,56.9,70.5,/,55.4
COCCn1c(C)cc(C2=NNC(=NC3CC3)SC2)c1C,103.3,.,89.2,78.3,96.6,88.1
CC(C)c1ccc(N(C(=O)c2csnn2)C(C(=O)NC2CCCC2)c2cccnc2)cc1 (stereo not given),/,/,/,.,/,/
COc1ccc(S(=O)(=O)N(C)C[C@H]2Oc3c(NC(=O)C4CCCCC4)cccc3C(=O)N([C@H](C)CO)C[C@@H]2C)cc1,/,/,/,.,/,/
CCCc1cc(=O)[nH]c(SCC(=O)N2CCC(C)CC2)n1,/,/,/,.,/,/
O=C(CCC(=O)OCCOc1ccccc1)OCCOc1ccccc1,/,/,/,.,/,/
COc1ccc(-c2n(CC(=O)OC3CC(C)CCC3C(C)C)c3ccccc3[n+]2C)cc1 (stereo not given),51.9,.,.,.,56.6,52.1
O=C1c2cccc3c([N+](=O)[O-])ccc(c23)C(=O)N1Cc1cccnc1,.,.,.,.,.,.
O=C(C1Cc2ccccc2CN1S(=O)(=O)c1ccc(F)cc1)N1CCCCC1 (stereo not given),.,.,.,.,.,.
CCN(CC)Cc1c(O)ccc2c(=O)c(-c3ccc4c(c3)OCCO4)coc12,.,.,.,.,.,/
CCCCOc1ccc(-c2nc(SCC(N)=O)n[nH]2)cc1,.,.,.,.,.,/
SMILES,STAT3 blocker,STAT3 act,PPC-1+TRAIL kill,C8 TRAIL sens,STAT1 inh,PPC-1 tox
Cc1cccc(-n2cccc2)c1C#N,.,.,.,.,.,.
Oc1ccc(N=Nc2ccc3c(c2)OCCO3)c(O)c1,/,/,64.9,72.2,/,66.3
Cc1cccc(-n2ncc3c(N4CC(C)CC(C)C4)ncnc32)c1 (stereo not given),.,.,.,.,.,/
COc1ccc(-c2c[n+]3c(n2-c2ccc(C)cc2)CCCCC3)cc1,/,/,.,.,/,/
CCc1ccc(/C=N/NC(=O)c2cc(-c3ccncc3)nc3ccccc23)s1,.,.,.,.,.,/
O=C(O)c1ccc2c(=O)n3c(nc2c1)/C(=C/c1ccccc1Br)CC3,/,/,/,.,/,/
CCOc1cccc2cc(C(=O)NCc3ccc(Cl)cc3)c(=N)oc12,/,/,/,.,/,/
Cc1cccc(N=C2NN=C(c3ccc4c(c3)OCCO4)CS2)c1,.,.,.,.,.,.
Cc1n[nH]c(=O)nc1N1CCN(c2ccccc2)CC1,.,.,.,.,.,.
Cc1cc(C)c2c(N)c(C(=O)Nc3nccs3)sc2n1,58,.,82,81,48,81
CCCCCn1nnnc1-c1nc2cc(C)c(C)cc2[nH]c1=O,/,/,/,.,/,/
COc1ccc(OCC(=O)N/N=C(\C)c2cccs2)cc1,/,/,.,.,/,/
O=C(Nc1cccnc1)c1ccc(-c2ccccc2)cc1,.,.,.,.,.,/
CCC(C)(C)c1ccc(OCCCC[n+]2cccc(C)c2C)c(C(C)(C)CC)c1,/,/,62,.,/,58
Cc1ccc(/C=N/NC(=O)c2ccc3c(c2)OCCO3)s1,/,/,.,.,/,.
Cc1c(Cl)ccc2c(C(=O)O)cc(-c3ccccc3)nc12,/,/,.,.,/,.
O=C(N/N=C/c1cc(Br)cs1)c1ccc2c(c1)OCCO2,/,/,57.5,69.4,/,60.2
O=C(CN1C(=O)c2ccccc2S1(=O)=O)c1ccc2c(c1)OCCCO2,/,/,86.0,90.8,/,86.1
NC(Cc1ccc(Cl)cc1)c1csc(NC(=O)Nc2ccccc2-c2ccccc2)n1 (stereo not given),/,/,/,.,/,/
CN(C)c1ccc(/C=C/c2ccc3ccccc3n2)cc1,/,/,92.5,89.3,/,91.9
CC(O)(c1cccc(F)c1)c1nc(-c2cc(F)cc(F)c2)cs1 (stereo not given),/,/,/,.,/,/
CCNC(=S)N/N=C/c1sc(N2CCCCC2)nc1-c1cccs1,.,.,.,.,.,.
Cc1ccc(-c2nc3ccc(C)cn3c2CC2CCCCC2)cc1,/,/,/,.,/,/
CC1=C(C(=O)N2CCCCCC2)CC(CC(=O)NCc2cccc3ccccc23)C(=O)N1CCC1=CCCCC1 (stereo not given),/,/,/,.,/,/
CC1Cc2ccccc2N1S(=O)(=O)c1cnc(Cl)c(Cl)c1 (stereo not given),/,/,.,.,/,.
SMILES,STAT3 blocker,STAT3 act,PPC-1+TRAIL kill,C8 TRAIL sens,STAT1 inh,PPC-1 tox
COc1ccc(N=Nc2nc3ccc(Br)cc3n2C)cc1,.,.,76,80,.,72
O=C(/C=C/Nc1ccc(F)cc1F)c1ccco1,84,.,90,92,77,89
CC(C)N1CCC(C)(C(=O)Nc2ccccc2Oc2ccccc2)C1 (stereo not given),/,/,/,.,/,/
CCOc1ccc(OCc2cccc(C(=O)O)c2)cc1,/,/,58.9,83.7,/,58.5
CCC(NC(=O)c1ccccc1NC(=O)C(C)(C)C)C(=O)N1CC(C)OC(C)C1 (stereo not given),/,/,/,.,/,/
O=C(CN1C(=O)c2ccccc2S1(=O)=O)c1ccc2c(c1)OCCO2,/,/,83.5,84.5,/,82.2
Cc1ccnc(NC(=O)CNC(=O)c2cccs2)c1,/,/,/,.,/,/
O=C(/C=C/Nc1ccccc1O)c1ccco1,/,/,.,.,/,/
CCOC(=O)CSc1ccc2ccccc2n1,.,.,.,.,.,/
Cc1ccc(C(=O)Nc2ccc3c(c2)CCC3)cc1,88.2,.,52.3,78.6,64.0,53.3

# From PubChem BioAssay
